Source: ChEMBL document CHEMBL3098023, “Rationally designed hybrid molecules with appreciable COX-2 inhibitory and anti-nociceptive activities” (Bioorg Med Chem Lett, 2014)
Active and inactive are the calls of the source. No cut-off for these calls is given here.

Columns and labels:
Mus musculus [1] = test: Antinociceptive activity in Swiss albino mouse assessed as reduction in capsaicin-induced paw licking at 10 mg/kg, ip administered 30 mins prior to capsaicin-challenge; assay type: functional, organism-based; design: dose 10 mg/kg
Method in brief: (§1)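 Swiss albino mice (25–35 g) of either sex, acclimatized at least 1 h, each used once; groups of 6. Treatments given ip 30 min before intraplantar capsaicin (1.6 µg in 20 µL) into right hind paw; saline (0.5 mL) control, diclofenac 25 mg/kg reference, test doses 5 or 10 mg/kg. Time spent paw licking and twitching recorded over 10 min per animal.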

Mus musculus [2] = test: Antinociceptive activity in Swiss albino mouse assessed as reduction in capsaicin-induced paw licking at 5 mg/kg, ip administered 30 mins prior to capsaicin-challenge; assay type: functional, organism-based; design: dose 5 mg/kg; method in brief: as §1
[3] = target: T1, Prostaglandin G/H synthase 1 (Ovis aries, UniProt P05979); test: Inhibition of ovine COX1 using arachidonic acid as substrate incubated for 10 mins prior to substrate addition measured after 2 mins by spectrophotometry
T1 sequence (P05979 whole entry): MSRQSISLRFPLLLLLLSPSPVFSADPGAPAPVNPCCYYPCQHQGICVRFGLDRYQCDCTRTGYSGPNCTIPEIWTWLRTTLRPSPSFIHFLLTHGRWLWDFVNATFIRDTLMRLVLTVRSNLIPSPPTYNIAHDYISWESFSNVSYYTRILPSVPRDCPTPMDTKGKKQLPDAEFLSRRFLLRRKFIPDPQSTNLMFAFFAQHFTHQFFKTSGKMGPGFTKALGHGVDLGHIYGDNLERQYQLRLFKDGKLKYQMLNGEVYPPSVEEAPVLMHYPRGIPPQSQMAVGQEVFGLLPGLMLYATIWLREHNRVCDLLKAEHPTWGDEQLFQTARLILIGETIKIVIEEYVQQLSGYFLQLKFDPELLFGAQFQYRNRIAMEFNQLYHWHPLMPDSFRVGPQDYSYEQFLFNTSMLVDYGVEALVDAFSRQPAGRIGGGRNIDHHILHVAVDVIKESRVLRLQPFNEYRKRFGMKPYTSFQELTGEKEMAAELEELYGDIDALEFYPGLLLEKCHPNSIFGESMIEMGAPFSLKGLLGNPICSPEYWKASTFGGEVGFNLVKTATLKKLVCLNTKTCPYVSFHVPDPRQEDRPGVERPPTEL
Method in brief: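 Ovine COX-1 with heme, preincubated 10 min at 37 °C with inhibitor at 10^-3 to 10^-6 M. Arachidonic acid reaction for 2 min, stopped with 1 M HCl, then stannous chloride. Prostaglandin quantified by competitive EIA with AChE tracer, Ellman's reagent read at 420 nm. Heat-inactivated enzyme for background. Run in duplicate; IC50 fitted from % inhibition against concentration.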

Mus musculus [4] = test: Antinociceptive activity in Swiss albino mouse assessed as reduction in capsaicin-induced paw licking at 25 mg/kg, ip administered 30 mins prior to capsaicin-challenge; assay type: functional, organism-based; design: dose 25 mg/kg; method in brief: as §1
[5] = target: T2, Prostaglandin G/H synthase 2 (Homo sapiens) (UniProt P35354); test: Inhibition of human recombinant COX2 using arachidonic acid as substrate at 10^-8 to 10^-5 M incubated for 10 mins prior to substrate addition measured after 2 mins by spectrophotometry
T2 sequence (whole entry): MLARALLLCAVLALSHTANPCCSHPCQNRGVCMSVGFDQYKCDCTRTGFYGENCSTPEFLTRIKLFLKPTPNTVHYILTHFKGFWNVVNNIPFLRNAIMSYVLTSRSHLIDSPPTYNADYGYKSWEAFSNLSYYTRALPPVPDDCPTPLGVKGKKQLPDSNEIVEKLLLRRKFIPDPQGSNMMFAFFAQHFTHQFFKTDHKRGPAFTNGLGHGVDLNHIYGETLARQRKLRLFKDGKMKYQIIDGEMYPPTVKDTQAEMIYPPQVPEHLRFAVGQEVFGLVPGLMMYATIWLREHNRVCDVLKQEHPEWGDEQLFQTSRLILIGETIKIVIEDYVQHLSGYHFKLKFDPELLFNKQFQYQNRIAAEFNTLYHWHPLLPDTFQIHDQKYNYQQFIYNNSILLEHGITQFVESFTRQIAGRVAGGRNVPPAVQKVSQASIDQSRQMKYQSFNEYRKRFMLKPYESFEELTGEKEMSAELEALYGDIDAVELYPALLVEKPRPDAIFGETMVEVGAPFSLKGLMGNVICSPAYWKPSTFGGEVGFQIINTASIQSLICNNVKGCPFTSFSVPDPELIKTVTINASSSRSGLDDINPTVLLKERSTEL
Method in brief: (§2)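 Human recombinant COX-2 or ovine COX-1 with heme in reaction buffer, preincubated with inhibitor 10 min at 37 °C. Arachidonic acid then added for 2 min, stopped with 1 M HCl, followed by stannous chloride. Prostaglandin measured by AChE-tracer EIA, 18 h at room temperature, Ellman's development, absorbance at 420 nm. Boiled enzyme as background. Duplicates; IC50 from % inhibition versus concentration plot.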

[6] = target: T3, Prostaglandin G/H synthase 1 (Ovis aries) (UniProt P05979); test: Inhibition of ovine COX1 using arachidonic acid as substrate at 10^-8 to 10^-5 M incubated for 10 mins prior to substrate addition measured after 2 mins by spectrophotometry; method in brief: as §2
T3 sequence (whole entry): T1 sequence (P05979 whole entry)

| SMILES | IC50 [3] [µM] | inhibition [5] | inhibition [6] | Activity (Mus musculus [1]) | Activity (Mus musculus [2]) | Activity (Mus musculus [4]) |
| --- | --- | --- | --- | --- | --- | --- |
| O=C(O)Cc1ccccc1Nc1c(Cl)cccc1Cl |  |  |  |  |  | Active |
| O=C1/C(=C\c2cn(CCCCOc3cc(O)c4c(=O)cc(-c5ccccc5)oc4c3)c3ccccc23)c2ccccc2N1c1c(Cl)cccc1Cl |  | inactive | inactive |  |  |  |
| CC1=NN(c2cccc(Cl)c2)C(=O)/C1=C\c1cn(CCCCOc2cc(O)c3c(=O)cc(-c4ccccc4)oc3c2)c2ccccc12 | 90 |  |  | Active | Active |  |
| O=c1cc(-c2ccccc2)oc2cc(O)cc(O)c12 [CHRYSIN] | 39.3 |  |  |  |  |  |

Continued, in another order:

| IC50 [3] [µM] | inhibition [5] | inhibition [6] | SMILES | Activity (Mus musculus [1]) | Activity (Mus musculus [2]) | Activity (Mus musculus [4]) |
| --- | --- | --- | --- | --- | --- | --- |
| 118 |  |  | CC1=NN(c2cccc(Cl)c2)C(=O)/C1=C\c1cn(CCCOc2cc(O)c3c(=O)cc(-c4ccccc4)oc3c2)c2ccccc12 | Active | inactive |  |
| 115 |  |  | O=C1/C(=C\c2cn(CCCOc3cc(O)c4c(=O)cc(-c5ccccc5)oc4c3)c3ccccc23)c2ccccc2N1c1c(Cl)cccc1Cl | Active | Active |  |
| 102 |  |  | O=C1Nc2ccccc2/C1=C/c1cn(CCCOc2cc(O)c3c(=O)cc(-c4ccccc4)oc3c2)c2ccccc12 | inactive | inactive |  |
|  | inactive | inactive | O=C1Nc2ccccc2/C1=C/c1cn(CCCCOc2cc(O)c3c(=O)cc(-c4ccccc4)oc3c2)c2ccccc12 |  |  |  |
